Active and inactive are the calls of the source. The rule behind the calls is not given here.
Columns and labels:
[1] = target: Cyclin-dependent kinase 5 (Homo sapiens, UniProt Q00535); test: Inhibition of CDK5 in human HeLa cells lysate pre incubated for 15 mins followed by ADP acyl phosphate probe addition and measured after 10 mins by LC-MS/MS analysis; type: subcellular
Outline: (§1)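 KiNativ profiling in HeLa lysate (5 mg/mL total protein). Lysate incubated 15 min with inhibitor at 50, 10, 2, 0.8 or 0 μM. ATP or ADP acylphosphate probe then added (5 μM final) and reacted 10 min. Reaction stopped with urea and analysed by targeted MS, using up to four fragment ions per kinase peptide-probe conjugate. % inhibition taken against untreated lysate. Run in duplicate.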

Ephrin type-A receptor 2 = Ephrin type-A receptor 2 (Homo sapiens, UniProt P29317); test: Inhibition of EphA2 in human HeLa cells lysate at 50 uM pre incubated for 15 mins followed by ATP acyl phosphate probe addition and measured after 10 mins by LC-MS/MS analysis relative to control; type: subcellular; details: time 25.0 min
[2] = target: Calcium/calmodulin-dependent protein kinase type 1D (Homo sapiens, UniProt Q8IU85); test: Inhibition of CAMK1d in human HeLa cells lysate pre incubated for 15 mins followed by ATP acyl phosphate probe addition and measured after 10 mins by LC-MS/MS analysis; type: subcellular
Chain of Calcium/calmodulin-dependent protein kinase type 1D (Q8IU85 whole entry, the tested form may be a part): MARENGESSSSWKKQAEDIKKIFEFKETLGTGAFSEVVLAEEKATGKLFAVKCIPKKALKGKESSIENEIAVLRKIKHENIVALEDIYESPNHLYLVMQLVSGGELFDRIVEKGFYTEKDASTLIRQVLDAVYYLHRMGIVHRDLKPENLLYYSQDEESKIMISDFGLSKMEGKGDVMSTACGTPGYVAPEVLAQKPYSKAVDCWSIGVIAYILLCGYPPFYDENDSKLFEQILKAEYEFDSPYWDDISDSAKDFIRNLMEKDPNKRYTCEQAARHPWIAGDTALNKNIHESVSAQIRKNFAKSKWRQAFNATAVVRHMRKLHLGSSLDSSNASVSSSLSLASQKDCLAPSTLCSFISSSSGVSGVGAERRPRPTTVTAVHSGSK
Outline: (§2)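 KiNativ-type profiling in HeLa lysate (5 mg/mL total protein). Lysate preincubated 15 min with inhibitor at 50, 10, 2, 0.8 or 0 μM, then ATP or ADP acylphosphate probe added (5 μM final) for 10 min. Reaction stopped with urea and analysed by targeted MS, using up to four fragment ions per kinase peptide-probe conjugate. % inhibition calculated against untreated lysate. Duplicate reactions.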

[3] = target: T1, Serine/threonine-protein kinase tousled-like 1 (Homo sapiens) (UniProt Q9UKI8); test: Inhibition of TLK1 in human HeLa cells lysate at 2 uM pre incubated for 15 mins followed by ADP acyl phosphate probe addition and measured after 10 mins by LC-MS/MS analysis relative to control; type: subcellular; details: time 25.0 min
T1 sequence (whole entry): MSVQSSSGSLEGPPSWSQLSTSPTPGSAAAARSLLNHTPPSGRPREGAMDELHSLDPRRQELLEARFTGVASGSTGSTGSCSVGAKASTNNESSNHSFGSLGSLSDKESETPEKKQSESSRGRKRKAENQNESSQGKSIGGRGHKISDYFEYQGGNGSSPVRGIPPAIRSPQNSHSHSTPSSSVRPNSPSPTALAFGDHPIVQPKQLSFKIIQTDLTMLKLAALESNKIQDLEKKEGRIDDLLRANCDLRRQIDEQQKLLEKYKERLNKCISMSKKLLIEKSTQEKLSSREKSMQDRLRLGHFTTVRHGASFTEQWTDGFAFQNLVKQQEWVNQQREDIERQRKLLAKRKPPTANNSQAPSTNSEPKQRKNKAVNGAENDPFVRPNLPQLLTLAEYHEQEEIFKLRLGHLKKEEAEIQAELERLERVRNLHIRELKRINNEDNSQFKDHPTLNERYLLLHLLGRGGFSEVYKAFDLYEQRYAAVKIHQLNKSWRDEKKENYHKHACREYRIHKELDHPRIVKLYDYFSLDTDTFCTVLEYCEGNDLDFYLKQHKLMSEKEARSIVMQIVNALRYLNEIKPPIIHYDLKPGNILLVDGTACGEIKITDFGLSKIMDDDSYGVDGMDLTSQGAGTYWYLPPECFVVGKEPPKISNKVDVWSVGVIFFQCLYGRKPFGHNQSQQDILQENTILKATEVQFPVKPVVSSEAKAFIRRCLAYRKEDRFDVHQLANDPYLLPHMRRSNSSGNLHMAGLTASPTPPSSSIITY

[4] = Inhibition of CDK5/PRKX/PRKY in human HeLa cells lysate pre incubated for 15 mins followed by ADP acyl phosphate probe addition and measured after 10 mins by LC-MS/MS analysis; type: subcellular; outline: as §1
[5] = target: T2, Serine/threonine-protein kinase B-raf (Homo sapiens, UniProt P15056); test: Inhibition of BRAF in human HeLa cells lysate pre incubated for 15 mins followed by ADP acyl phosphate probe addition and measured after 10 mins by LC-MS/MS analysis; type: subcellular; outline: as §2
T2 sequence (P15056 whole entry): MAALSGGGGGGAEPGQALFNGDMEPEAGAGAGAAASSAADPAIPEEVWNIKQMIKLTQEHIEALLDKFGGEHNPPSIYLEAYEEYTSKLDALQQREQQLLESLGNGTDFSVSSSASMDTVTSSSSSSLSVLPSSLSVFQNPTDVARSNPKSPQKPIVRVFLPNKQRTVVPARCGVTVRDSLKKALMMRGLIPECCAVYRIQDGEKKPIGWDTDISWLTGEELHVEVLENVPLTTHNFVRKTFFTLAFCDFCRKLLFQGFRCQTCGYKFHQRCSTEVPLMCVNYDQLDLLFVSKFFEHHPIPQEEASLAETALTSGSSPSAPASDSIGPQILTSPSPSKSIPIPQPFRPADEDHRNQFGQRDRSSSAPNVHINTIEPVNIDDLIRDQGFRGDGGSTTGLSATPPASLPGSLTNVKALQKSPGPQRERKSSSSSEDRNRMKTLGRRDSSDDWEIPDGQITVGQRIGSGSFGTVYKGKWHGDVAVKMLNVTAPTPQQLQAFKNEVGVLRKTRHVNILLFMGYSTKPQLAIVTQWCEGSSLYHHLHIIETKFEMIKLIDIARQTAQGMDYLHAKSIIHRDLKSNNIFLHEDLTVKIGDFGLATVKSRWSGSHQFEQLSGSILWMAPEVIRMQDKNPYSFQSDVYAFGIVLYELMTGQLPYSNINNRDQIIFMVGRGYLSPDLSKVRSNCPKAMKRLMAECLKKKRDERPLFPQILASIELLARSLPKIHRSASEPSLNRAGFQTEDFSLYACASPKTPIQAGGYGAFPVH

[6] = target: T3, Non-receptor tyrosine-protein kinase TNK1 (Homo sapiens) (UniProt Q13470); test: Inhibition of recombinant TNK1 (unknown origin) expressed in HEK293 cells at 0.08 to 10 uM incubated for 15 mins in presence of 32P-gamma-ATP; type: cell-based; details: dose 0.08-10 µM
T3 sequence (whole entry): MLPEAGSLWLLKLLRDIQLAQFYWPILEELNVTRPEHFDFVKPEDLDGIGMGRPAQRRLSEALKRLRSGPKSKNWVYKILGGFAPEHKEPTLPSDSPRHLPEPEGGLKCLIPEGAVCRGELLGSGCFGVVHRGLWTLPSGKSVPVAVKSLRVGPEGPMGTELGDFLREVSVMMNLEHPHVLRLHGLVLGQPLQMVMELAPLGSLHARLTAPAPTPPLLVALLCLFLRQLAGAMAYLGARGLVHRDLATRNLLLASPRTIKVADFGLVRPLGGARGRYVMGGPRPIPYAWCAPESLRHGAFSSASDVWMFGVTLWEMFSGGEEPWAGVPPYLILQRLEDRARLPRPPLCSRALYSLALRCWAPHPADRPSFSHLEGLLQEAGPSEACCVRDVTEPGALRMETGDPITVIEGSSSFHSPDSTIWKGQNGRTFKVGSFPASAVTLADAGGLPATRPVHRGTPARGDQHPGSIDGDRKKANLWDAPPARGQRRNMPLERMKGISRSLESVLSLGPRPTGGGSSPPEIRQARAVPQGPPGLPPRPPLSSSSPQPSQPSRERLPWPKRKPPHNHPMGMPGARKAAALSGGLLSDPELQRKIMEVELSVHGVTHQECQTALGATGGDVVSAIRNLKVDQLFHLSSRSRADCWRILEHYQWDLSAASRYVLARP

[7] = target: Protein kinase C zeta type (Homo sapiens, UniProt Q05513); test: Inhibition of PKCzeta in human HeLa cells lysate pre incubated for 15 mins followed by ADP acyl phosphate probe addition and measured after 10 mins by LC-MS/MS analysis; type: subcellular
Chain of Protein kinase C zeta type (Q05513 whole entry): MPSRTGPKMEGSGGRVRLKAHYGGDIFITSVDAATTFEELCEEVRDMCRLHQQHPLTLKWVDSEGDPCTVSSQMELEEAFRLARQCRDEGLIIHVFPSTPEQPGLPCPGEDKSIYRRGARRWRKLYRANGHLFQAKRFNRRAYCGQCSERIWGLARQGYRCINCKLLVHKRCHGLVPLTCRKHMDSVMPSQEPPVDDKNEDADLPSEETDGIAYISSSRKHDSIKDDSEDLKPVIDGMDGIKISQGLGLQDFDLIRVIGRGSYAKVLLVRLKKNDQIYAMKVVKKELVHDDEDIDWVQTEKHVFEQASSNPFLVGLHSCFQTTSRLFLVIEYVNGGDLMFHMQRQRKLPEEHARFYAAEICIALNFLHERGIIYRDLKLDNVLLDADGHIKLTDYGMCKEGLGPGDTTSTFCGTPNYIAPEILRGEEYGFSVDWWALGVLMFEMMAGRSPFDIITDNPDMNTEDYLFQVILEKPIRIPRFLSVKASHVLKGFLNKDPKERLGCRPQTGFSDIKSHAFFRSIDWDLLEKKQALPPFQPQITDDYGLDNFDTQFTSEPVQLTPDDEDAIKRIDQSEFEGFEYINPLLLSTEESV

[8] = target: T2, Serine/threonine-protein kinase B-raf; test: Inhibition of BRAF in human HeLa cells lysate pre incubated for 15 mins followed by ATP acyl phosphate probe addition and measured after 10 mins by LC-MS/MS analysis; type: subcellular; outline: as §2
[9] = target: Mitogen-activated protein kinase 7 (Mus musculus) (UniProt Q9WVS8); test: Inhibition of BMK1 in pml null mouse MEF cells assessed as increase in p21 protein expression at 5 uM incubated for 16 hrs by Western blot analysis; type: cell-based
Chain of Mitogen-activated protein kinase 7 (Mus musculus) (Q9WVS8 whole entry): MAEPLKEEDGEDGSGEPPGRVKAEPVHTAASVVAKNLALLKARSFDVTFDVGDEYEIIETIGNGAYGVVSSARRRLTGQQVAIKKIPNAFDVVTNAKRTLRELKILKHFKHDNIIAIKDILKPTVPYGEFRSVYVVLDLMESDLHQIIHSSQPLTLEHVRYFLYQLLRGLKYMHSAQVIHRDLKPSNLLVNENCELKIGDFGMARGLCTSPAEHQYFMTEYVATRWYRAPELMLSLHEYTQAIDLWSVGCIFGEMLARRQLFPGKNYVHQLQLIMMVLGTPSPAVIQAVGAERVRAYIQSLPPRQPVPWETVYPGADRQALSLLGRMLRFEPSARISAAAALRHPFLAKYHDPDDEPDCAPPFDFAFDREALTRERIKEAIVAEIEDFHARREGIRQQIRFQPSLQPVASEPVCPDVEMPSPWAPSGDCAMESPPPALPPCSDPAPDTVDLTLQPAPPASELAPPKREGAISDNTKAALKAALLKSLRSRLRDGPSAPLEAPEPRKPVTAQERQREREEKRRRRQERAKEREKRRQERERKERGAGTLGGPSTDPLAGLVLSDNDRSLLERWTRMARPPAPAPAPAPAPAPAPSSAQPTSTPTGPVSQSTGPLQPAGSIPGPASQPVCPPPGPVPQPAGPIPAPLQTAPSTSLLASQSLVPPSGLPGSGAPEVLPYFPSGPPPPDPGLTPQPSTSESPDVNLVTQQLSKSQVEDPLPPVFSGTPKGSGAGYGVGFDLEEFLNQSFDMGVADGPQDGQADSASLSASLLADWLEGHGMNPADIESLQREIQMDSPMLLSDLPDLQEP
Outline: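 Pml+/+ or Pml−/− MEFs treated ±5 μM inhibitor for 16 h. Lysates western blotted for p21, quantified by densitometry and normalized to GAPDH, relative to untreated Pml+/+ MEF set as 1. n = 3, ±SEM.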

[10] = target: Dual specificity mitogen-activated protein kinase kinase; MEK1/2 (Homo sapiens, UniProt P36507+Q02750); test: Inhibition of MAP2K1/MAP2K2 in human HeLa cells lysate at 2 uM pre incubated for 15 mins followed by ATP acyl phosphate probe addition and measured after 10 mins by LC-MS/MS analysis relative to control; type: subcellular; details: time 25.0 min
Chain of Dual specificity mitogen-activated protein kinase kinase; MEK1/2 (P36507 whole entry, looked up): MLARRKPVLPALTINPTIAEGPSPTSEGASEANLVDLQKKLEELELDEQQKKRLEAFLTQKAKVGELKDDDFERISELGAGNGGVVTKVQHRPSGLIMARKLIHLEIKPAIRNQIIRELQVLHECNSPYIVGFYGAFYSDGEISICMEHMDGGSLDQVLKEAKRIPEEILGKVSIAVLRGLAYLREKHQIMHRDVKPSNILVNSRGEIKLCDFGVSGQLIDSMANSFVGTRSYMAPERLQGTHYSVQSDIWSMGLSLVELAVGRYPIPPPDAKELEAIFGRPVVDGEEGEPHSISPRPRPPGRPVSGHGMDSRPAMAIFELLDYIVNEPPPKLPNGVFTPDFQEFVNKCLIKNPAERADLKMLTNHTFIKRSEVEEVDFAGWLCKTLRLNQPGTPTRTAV
Chain of Dual specificity mitogen-activated protein kinase kinase; MEK1/2 (Q02750 whole entry, looked up): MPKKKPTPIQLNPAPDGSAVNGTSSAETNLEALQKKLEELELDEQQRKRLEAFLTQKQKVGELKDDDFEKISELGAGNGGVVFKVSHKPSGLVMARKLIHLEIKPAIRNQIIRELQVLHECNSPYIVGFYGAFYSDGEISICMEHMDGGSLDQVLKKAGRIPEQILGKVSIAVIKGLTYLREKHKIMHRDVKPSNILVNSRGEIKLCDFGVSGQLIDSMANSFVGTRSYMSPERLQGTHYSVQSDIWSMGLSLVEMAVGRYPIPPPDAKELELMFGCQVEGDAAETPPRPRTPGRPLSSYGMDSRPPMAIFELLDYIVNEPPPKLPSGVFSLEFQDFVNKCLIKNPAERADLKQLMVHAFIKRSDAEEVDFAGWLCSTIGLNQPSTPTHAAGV

[11] = target: Tyrosine-protein kinase CSK (Homo sapiens, UniProt P41240); test: Inhibition of CSK in human HeLa cells lysate pre incubated for 15 mins followed by ADP acyl phosphate probe addition and measured after 10 mins by LC-MS/MS analysis; type: subcellular
Chain of Tyrosine-protein kinase CSK (P41240 whole entry): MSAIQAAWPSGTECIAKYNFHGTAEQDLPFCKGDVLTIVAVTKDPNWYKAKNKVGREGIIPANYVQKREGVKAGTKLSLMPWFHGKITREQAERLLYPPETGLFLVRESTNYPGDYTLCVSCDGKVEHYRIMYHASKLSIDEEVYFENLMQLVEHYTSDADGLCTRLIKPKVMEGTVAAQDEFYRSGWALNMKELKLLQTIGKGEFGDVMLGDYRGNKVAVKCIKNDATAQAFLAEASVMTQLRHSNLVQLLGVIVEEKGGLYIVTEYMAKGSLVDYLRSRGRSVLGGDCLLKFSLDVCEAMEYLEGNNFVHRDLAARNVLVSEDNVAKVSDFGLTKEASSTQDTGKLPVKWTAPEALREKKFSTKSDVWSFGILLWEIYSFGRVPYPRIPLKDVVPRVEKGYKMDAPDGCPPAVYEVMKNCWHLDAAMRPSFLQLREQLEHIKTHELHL

Chain of Cyclin-dependent kinase 5 (Q00535 whole entry, the tested form may be a part): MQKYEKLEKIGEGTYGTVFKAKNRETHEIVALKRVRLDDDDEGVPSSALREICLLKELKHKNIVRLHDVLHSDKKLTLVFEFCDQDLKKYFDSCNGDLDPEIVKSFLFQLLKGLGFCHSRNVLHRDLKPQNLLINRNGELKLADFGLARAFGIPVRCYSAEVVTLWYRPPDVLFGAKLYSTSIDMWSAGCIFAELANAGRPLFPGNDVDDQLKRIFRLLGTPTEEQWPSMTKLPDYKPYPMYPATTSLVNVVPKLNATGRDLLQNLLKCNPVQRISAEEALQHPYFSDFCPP

For `CCOc1cc(N2CCC(O)CC2)ccc1Nc1ncc2c(n1)N(C)c1ccccc1C(=O)N2C`, the IC50 [1] was > 50 µM, the inhibition (Ephrin type-A receptor 2) was -7.8% and the IC50 [2] was > 50 µM. For the same molecule, the inhibition [3] was 7.3%, the IC50 [4] was > 50 µM and the IC50 [5] was > 50 µM. For the same molecule, the inhibition [6] was “Active”, the IC50 [7] was > 50 µM and the IC50 [8] was > 50 µM. The inhibition [9] was “inactive”, the inhibition [10] was 0.6% and the IC50 [11] was > 50 µM.

Reference: ChEMBL document CHEMBL5661979, “Pharmacological inhibition of BMK1 suppresses tumor growth through promyelocytic leukemia protein” (Cancer Cell, 2010)
